# Measured values of several laboratories.
# Protocols differ between the studies behind these lines.
# PDE4D: 3',5'-cyclic-AMP phosphodiesterase 4D (PDE4D, Homo sapiens, UniProt Q08499)
# MTNR1B: Melatonin receptor type 1B (MTNR1B, Homo sapiens, UniProt P49286)
Compound,target,test,test system,setting,endpoint,result
CC[C@H](C)[C@@H]1NC(=O)[C@@H]2CSSC[C@H](NC(=O)[C@@H](NC(=O)CN)[C@@H](C)O)C(=O)N[C@@H](CC(N)=O)C(=O)N[C@@H]([C@@H](C)O)C(=O)N3CCC[C@H]3C(=O)NCC(=O)N[C@H]3CSSC[C@H](NC(=O)[C@H](CCSC)NC(=O)[C@H](CC(C)C)NC(=O)[C@H](CCCNC(=N)N)NC(=O)CNC(=O)CNC(=O)[C@H](CC(=O)O)NC1=O)C(=O)NCC(=O)N[C@@H](CCC(=O)O)C(=O)N[C@@H]([C@@H](C)O)C(=O)N[C@H](C(=O)N[C@H](C(=O)NCC(=O)O)C(C)C)CSSC[C@H](NC(=O)[C@H]([C@@H](C)O)NC3=O)C(=O)N[C@@H](CO)C(=O)N[C@@H](Cc1c[nH]c3ccccc13)C(=O)N1CCC[C@H]1C(=O)N[C@@H](C(C)C)C(=O)N2,"Prothrombin (F2, Homo sapiens, UniProt P00734)","binding, SPR",,,koff,~0.001 s⁻¹
Cc1nn(C)cc1-c1nc2c(N3CCN(Cc4ccc(Cl)cc4)CC3)c(Cl)cnc2[nH]1,"Calcium/calmodulin-dependent protein kinase type 1G (CAMK1G, Homo sapiens, UniProt Q96NX5)","binding, competition with immobilised ligand",,1 µM,remaining binding,100%
Nc1ncc(-c2nc(N3CCOCC3)nc(N3CCOCC3)n2)c(C(F)F)n1,"Non-receptor tyrosine-protein kinase TNK1 (TNK1, Homo sapiens, UniProt Q13470)","binding, competition with immobilised ligand",,10 µM,remaining binding,83%
C=C(C)[C@@H]1CC=C2C(=CC[C@]3(C)[C@@H]([C@@H](CCC=C(C)C)C(=O)O)[C@H](O)C[C@@]23C)[C@@]1(C)CCC(=O)O,PDE4D,"enzyme activity, inhibitor, radiometric",,50 µM,inhibition,51.7%
CCN(CC)CCCC[C@H](NC(=O)[C@H](CC(C)C)NC(=O)[C@H](C)NC(=O)[C@H](Cc1ccccc1)NC(=O)c1ccc(C(C)(C)C)cc1)C(=O)N[C@@H](CO)C(=O)OC,"Prostaglandin E2 receptor EP4 subtype (PTGER4, Homo sapiens, UniProt P35408)","ligand displacement, radioligand",,10 µM,remaining binding,95.2%
COc1ncccc1-c1cnn2ccc(N3CCN(C(=O)OC(C)C)CC3)nc12,"Mitogen-activated protein kinase 7 (MAPK7, Homo sapiens, UniProt Q13164)","binding, competition with immobilised ligand",,1 µM,remaining binding,100%
CC1(C)[C@@H](O[C@H]2O[C@H](C(=O)O)[C@@H](O)[C@H](O)[C@H]2O[C@@H]2O[C@H](C(=O)O)[C@@H](O)[C@H](O)[C@H]2O)CC[C@]2(C)[C@H]3C(=O)C=C4[C@@H]5C[C@@](C)(C(=O)O)CC[C@]5(C)CC[C@@]4(C)[C@]3(C)CC[C@@H]12,PDE4D,"enzyme activity, inhibitor, radiometric",,50 µM,inhibition,10.9%
COc1ccc2[nH]cc(CCNC(=O)CI)c2c1,MTNR1B,"GTPγS binding, agonist, radiometric",,cell membranes,Emax,123%
O=C(O)c1ccccc1O,PDE4D,"enzyme activity, inhibitor, radiometric",,50 µM,inhibition,3.34%
COc1ccc2cccc(C(CO)CNC(=O)CF)c2c1 (stereo not shown),MTNR1B,"β-arrestin recruitment, agonist",MT2,90 min,Emax,101%
